Experimental data taken from ChEMBL document CHEMBL4118197, “The discovery and preclinical evaluation of BMS-707035, a potent HIV-1 integrase strand transfer inhibitor” (Bioorg Med Chem Lett, 2018).

Tests used:
[1] = Clearance in Sprague-Dawley rat at 1 mg/kg, iv after 4 hrs; assay type: ADME, organism-based; settings: in vivo
In short: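 Male Sprague-Dawley rats given 1 mpk IV in PEG400/ethanol (90:10); blood sampled at 5 and 30 min and 1, 2 and 4 h post-dose; clearance from plasma profile.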

[2] = molecular target: Human immunodeficiency virus type 1 integrase (Human immunodeficiency virus 1, UniProt Q7ZJM1); assay: Inhibition of HIV1 integrase strand transfer activity
[3] = Aqueous solubility of the compound; assay type: physicochemical
In short: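 Aqueous solubility measured at pH 2.3, 6.1, 7.3 and 8.5, in µg/mL.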

Human immunodeficiency virus type 1 integrase, sequence (Q7ZJM1 whole entry): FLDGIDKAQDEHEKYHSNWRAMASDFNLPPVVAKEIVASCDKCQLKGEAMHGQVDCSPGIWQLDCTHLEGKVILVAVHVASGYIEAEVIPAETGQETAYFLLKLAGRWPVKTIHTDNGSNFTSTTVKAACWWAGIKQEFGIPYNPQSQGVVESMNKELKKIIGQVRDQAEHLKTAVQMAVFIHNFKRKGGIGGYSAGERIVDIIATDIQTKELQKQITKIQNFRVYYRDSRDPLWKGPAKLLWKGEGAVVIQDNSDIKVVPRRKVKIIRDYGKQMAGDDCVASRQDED

SMILES | clearance [1] [mL/min/kg] | IC50 [2] [nM] | solubility [3] [µg/mL]
CC1(C)OCCn2c1nc(C(=O)NCc1ccc(F)cc1S(C)(=O)=O)c(O)c2=O | 6.9 | 6 | 
O=C(NCc1ccc(F)cc1S(=O)(=O)N1CCOCC1)c1nc2n(c(=O)c1O)CCCC21CCCC1 |  | 11 | ≤ 5
CN(C)S(=O)(=O)c1cc(F)ccc1CNC(=O)c1nc2n(c(=O)c1O)CCCC21CCCC1 |  | 6 | ≤ 5
CC1(C)OCCn2c1nc(C(=O)NCc1ccc(F)cc1N1CCCCS1(=O)=O)c(O)c2=O | 38 | 9 | 

These reach a lower IC50 [2]. Values come first.

clearance [1] [mL/min/kg] | IC50 [2] [nM] | solubility [3] [µg/mL] | SMILES
 | 5 | ≤ 5 | O=C(NCc1ccc(F)cc1N1CCCCS1(=O)=O)c1nc2n(c(=O)c1O)CCCC21CCCC1
 | 2 |  | Cc1cc(F)ccc1CNC(=O)c1nc2n(c(=O)c1O)CCOC2(C)C
18 | 3 | ≤ 5 | O=C(NCc1ccc(F)cc1)c1nc2n(c(=O)c1O)CCCC21CCCC1
17 | 2 | ≤ 5 | Cc1cc(CNC(=O)c2nc3n(c(=O)c2O)CCCC32CCCC2)ccc1F
